Assay [1] relates to PBMC. As to the kind of experiment: Antiinflammatory activity in human PBMC assessed as inhibition of LPS-induced TNFalpha production after 18 to 24 hrs by ELISA. In kind it is functional, cell-based. On the technique in general: In an ELISA, binding on a coated surface is turned into a signal by an enzyme label.
The next assay concerns Blood. As to the kind of experiment: Antiinflammatory activity in human whole blood assessed as inhibition of LPS-induced TNFalpha production after 18 to 24 hrs by ELISA. The assay is classed as functional, tissue-based.
The target in assay [2] is T1, Bromodomain-containing protein 4 (Homo sapiens, UniProt O60885). As to the kind of experiment: Inhibition of His6FLAG-tagged BRD4-BD12 expressed in Escherichia coli assessed as change in melting temperature at 100 uM by thermal shift assay. In a few lines:
(§1)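 Thermal melt: protein heated with or without 100 μM compound, at least duplicate; Sypro orange at 1:1000 in PBS with 10% glycerol; ramp 1 °C/min, fluorescence read every 0.5 °C; ΔTm reported.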

Assay [3] addresses T2, ATPase family AAA domain-containing protein 2B (Homo sapiens) (UniProt Q9ULI0).
T2 sequence (whole entry): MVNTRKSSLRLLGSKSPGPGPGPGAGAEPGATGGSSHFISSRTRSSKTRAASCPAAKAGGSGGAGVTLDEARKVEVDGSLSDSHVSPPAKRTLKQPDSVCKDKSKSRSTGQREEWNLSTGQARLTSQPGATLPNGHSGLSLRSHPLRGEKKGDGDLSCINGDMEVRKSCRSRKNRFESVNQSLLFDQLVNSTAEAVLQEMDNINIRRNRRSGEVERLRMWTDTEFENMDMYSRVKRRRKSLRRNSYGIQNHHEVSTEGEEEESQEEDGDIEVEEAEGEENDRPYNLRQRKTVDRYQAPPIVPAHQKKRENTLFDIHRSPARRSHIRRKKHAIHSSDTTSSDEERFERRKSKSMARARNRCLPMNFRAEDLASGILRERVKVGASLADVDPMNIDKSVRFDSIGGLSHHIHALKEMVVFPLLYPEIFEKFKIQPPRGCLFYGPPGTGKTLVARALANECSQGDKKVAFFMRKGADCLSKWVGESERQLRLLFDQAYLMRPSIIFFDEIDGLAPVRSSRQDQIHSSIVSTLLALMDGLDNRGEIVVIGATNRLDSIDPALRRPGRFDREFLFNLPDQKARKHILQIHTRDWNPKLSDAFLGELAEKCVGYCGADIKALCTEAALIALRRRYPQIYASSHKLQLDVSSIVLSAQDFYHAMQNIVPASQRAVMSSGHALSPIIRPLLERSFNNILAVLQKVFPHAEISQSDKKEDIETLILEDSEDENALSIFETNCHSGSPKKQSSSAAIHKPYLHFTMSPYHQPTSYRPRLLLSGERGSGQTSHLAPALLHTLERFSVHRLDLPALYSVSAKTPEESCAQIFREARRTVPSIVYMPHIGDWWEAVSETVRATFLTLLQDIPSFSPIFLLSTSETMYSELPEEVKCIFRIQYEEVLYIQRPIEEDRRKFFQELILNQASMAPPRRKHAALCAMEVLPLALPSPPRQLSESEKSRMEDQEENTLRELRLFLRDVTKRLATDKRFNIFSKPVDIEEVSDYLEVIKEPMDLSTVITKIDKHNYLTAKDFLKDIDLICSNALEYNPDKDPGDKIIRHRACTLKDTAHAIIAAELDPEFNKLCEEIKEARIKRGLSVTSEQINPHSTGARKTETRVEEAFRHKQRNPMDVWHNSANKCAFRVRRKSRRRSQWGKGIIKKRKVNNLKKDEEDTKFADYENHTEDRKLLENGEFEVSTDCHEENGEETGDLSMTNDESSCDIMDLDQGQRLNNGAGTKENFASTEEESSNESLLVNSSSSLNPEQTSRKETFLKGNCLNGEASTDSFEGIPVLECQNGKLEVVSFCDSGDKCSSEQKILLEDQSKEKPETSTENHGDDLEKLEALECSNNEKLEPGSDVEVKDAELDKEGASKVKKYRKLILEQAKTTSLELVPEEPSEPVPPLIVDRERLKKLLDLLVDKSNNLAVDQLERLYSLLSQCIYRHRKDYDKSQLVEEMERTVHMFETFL
In words: Inhibition of His6FLAG-tagged ATD2B expressed in Escherichia coli assessed as change in melting temperature at 100 uM by thermal shift assay. In a few lines: as §1

Assay [4] has as its system PBMC. As to the kind of experiment: Antiinflammatory activity in human PBMC assessed as inhibition of LPS-induced IL6 production after 18 to 24 hrs by ELISA. In kind it is functional, cell-based.
Assay [5] concerns the target T1, Bromodomain-containing protein 4. As to the kind of experiment: Binding affinity to His6-tagged BRD4 expressed in Escherichia coli by surface plasmon resonance assay. In a few lines:
(§2)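 SPR with tandem bromodomain (BRD2-BD12 or BRD4-BD12) amine-coupled to CM5 chip after EDC/NHS activation; protein 0.1−2 mg/mL in NaAc pH 4.5−5.5, >5 kRU immobilized, ethanolamine-blocked. Running buffer 50 mM HEPES pH 7.5, 150 mM NaCl.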
A general note: Surface plasmon resonance follows binding to a sensor surface in real time, without labels.

Assay [6] shares this target. In words: Inhibition of His6-tagged BRD4-BD12 expressed in Escherichia coli assessed as inhibition of binding to SGRG-K(Ac)-GG-K(Ac)-GLG-K(Ac)-GGA-K(Ac)-RHGSGSK-biotin after 1 hr by TR-FRET assay. (TR-FRET usually uses a lanthanide donor and a delayed reading to cut background.)
Assay [7] concerns the target T3, Bromodomain-containing protein 2 (Homo sapiens, UniProt P25440). In words: Binding affinity to His6-tagged BRD2 expressed in Escherichia coli by surface plasmon resonance assay. In a few lines:
as §2

The target of assay [8] is T3, Bromodomain-containing protein 2. In words: Inhibition of His6-tagged BRD2 expressed in Escherichia coli assessed as inhibition of binding to SGRG-K(Ac)-GG-K(Ac)-GLG-K(Ac)-GGA-K(Ac)-RHGSGSK-biotin after 1 hr by TR-FRET assay. In a few lines:
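TR-FRET competition using tandem bromodomain construct; displacement of a tetra-acetylated biotinylated peptide measured, IC50 reported.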
Target sequence in this assay (P25440 whole entry): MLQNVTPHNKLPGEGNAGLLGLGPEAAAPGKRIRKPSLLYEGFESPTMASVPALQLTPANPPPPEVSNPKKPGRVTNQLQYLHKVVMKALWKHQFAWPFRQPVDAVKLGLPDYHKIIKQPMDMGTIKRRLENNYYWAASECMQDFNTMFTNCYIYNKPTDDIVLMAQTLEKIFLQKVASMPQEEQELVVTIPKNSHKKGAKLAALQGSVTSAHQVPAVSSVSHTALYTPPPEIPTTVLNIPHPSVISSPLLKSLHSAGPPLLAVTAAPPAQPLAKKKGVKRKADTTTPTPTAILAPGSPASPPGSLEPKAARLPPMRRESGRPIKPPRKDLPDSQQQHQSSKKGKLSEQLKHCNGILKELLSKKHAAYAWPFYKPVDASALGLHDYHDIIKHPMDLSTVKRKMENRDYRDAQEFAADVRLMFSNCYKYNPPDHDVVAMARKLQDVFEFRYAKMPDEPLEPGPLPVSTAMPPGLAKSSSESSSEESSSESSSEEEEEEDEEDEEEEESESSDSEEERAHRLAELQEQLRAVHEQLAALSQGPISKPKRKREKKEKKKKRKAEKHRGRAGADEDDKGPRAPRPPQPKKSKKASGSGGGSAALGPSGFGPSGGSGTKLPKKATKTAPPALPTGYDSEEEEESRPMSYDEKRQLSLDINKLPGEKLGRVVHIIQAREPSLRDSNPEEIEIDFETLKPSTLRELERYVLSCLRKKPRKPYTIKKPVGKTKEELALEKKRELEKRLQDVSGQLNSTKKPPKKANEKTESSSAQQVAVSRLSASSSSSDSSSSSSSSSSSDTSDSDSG

The target of assay [9] is Bromodomain-containing protein 3 (Homo sapiens, UniProt Q15059). In words: Inhibition of His6-tagged BRD3 expressed in Escherichia coli assessed as inhibition of binding to SGRG-K(Ac)-GG-K(Ac)-GLG-K(Ac)-GGA-K(Ac)-RHGSGSK-biotin after 1 hr by TR-FRET assay.
Sequence of Bromodomain-containing protein 3 (Q15059 whole entry): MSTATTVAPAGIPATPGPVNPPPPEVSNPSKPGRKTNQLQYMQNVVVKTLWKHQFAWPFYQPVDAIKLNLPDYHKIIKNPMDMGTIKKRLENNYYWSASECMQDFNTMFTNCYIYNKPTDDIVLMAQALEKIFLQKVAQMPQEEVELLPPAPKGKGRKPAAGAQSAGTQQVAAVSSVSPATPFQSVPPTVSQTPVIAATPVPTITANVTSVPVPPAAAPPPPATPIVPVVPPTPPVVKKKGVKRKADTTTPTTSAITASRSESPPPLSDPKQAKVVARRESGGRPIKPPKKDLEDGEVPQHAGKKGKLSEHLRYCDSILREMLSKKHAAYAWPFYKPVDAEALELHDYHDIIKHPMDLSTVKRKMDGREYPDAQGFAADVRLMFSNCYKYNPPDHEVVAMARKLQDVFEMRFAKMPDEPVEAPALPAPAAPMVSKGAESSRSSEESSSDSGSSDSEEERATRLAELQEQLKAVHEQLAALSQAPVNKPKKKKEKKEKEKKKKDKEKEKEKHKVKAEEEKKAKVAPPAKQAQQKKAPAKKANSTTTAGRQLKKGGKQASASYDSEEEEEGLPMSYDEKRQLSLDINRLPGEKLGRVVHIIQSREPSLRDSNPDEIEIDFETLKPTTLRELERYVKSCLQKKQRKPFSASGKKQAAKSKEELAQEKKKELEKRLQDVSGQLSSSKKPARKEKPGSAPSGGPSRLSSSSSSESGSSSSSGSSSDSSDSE

For `Cc1ccc(-c2c(C)noc2C)cc1S(=O)(=O)NC1CCCC1`, the IC50 is 200 nM with PBMC [1] (read-out: IC50), 126 nM in the assay with PBMC [1] (read-out: pIC50 (converted)), 5 µM with Blood and 3.1 µM in the assay on PBMC [4]. Besides, the ΔTm in assay [2] was 5 °C; in assay [3] it was less than 1 °C.
For the compound `Cc1noc(C)c1-c1ccc(OCCCN2CCOCC2)c(S(=O)(=O)NC2CCCC2)c1`, the Kd in assay [5] worked out at 2750 nM; in assay [7] it was 3.14 µM. Moreover, the RUmax in assay [5] was 25%; in assay [7], 34%. The IC50 in [6] stood at 2600 nM; in assay [8], 1500 nM; in assay [9], 1100 nM. Also, the ΔTm in assay [2] was 5 °C; in assay [3] it was less than 1 °C.

What is called ΔTm is the change in melting temperature against a reference sample. The Kd is the concentration at which binding is half-saturated. A higher Kd goes with weaker binding.

These data come from ChEMBL document CHEMBL2176978, “Fragment-based discovery of bromodomain inhibitors part 2: optimization of phenylisoxazole sulfonamides” (J Med Chem, 2012).
